The source made the active and inactive calls. The calls are words filed in the database; no cut-off is given here.
Assays:
Assay type in all cases: functional, cell-based
HepG2 = test: Hepatoprotective activity against N-acetyl-p-aminophenol-induced toxicity in human HepG2 cells at 10 uM after 48 hrs by MTT assay
In short: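 HepG2 cells kept in DMEM with 10% fetal calf serum plus penicillin/streptomycin at 37 °C, 5% CO2, passaged with 0.25% trypsin/0.02% EDTA. After seeding and overnight incubation, 10 μM test sample added together with APAP (8 mM final) for 48 h. MTT (0.5 mg/mL) added for 4 h, formazan dissolved in DMSO, absorbance at 570 nm. Bicyclol 10 μM as positive control; mean ± SD, n = 3.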

BGC-823 = test: Cytotoxicity against human BGC823 cells by MTT assay
A549 = test: Cytotoxicity against human A549 cells by MTT assay
HCT-8 = test: Cytotoxicity against human HCT8 cells by MTT assay
A2780 = test: Cytotoxicity against human A2780 cells by MTT assay
Bel-7402 = test: Cytotoxicity against human Bel7402 cells by MTT assay

Row | Structure (SMILES) | Activity (HepG2) | IC50 (BGC-823) [µM] | IC50 (A549) [µM] | IC50 (HCT-8) [µM] | IC50 (A2780) [µM] | IC50 (Bel-7402) [µM]
1 | CC(C)[C@]1(O)C(=O)C[C@H](C)[C@@]12CC[C@](C)(O)C(=O)C2 | Active | > 10 | > 10 | > 10 | > 10 | > 10
2 | CC1=CCC23OC(C(C)(C)O)(CC12O)C(=O)C=C3C (racemic) | Active | > 10 | > 10 | > 10 | > 10 | > 10
3 | CC1=C[C@@H](O)[C@@]2(CC1=O)[C@@H](C(C)C)C(=O)C[C@@H]2C (relative stereo) |  | > 10 | > 10 | > 10 | > 10 | > 10
4 | C[C@@H]1C(=O)CC[C@@H](C)[C@]2(O)C=C(C(C)(C)O)C(=O)[C@@H]12 [CALAMUSIN A] |  | > 10 | > 10 | > 10 | > 10 | > 10
5 | C[C@@H]1CC[C@]2(O)O[C@]13C=C(C(C)(C)O)C(=O)[C@H]3[C@@H]2C [CALAMUSIN B] |  | > 10 | > 10 | > 10 | > 10 | > 10
6 | CC1=C[C@H](O)[C@]2(CC1=O)[C@H](C)CC(=O)[C@H]2C(C)C [CALAMUSIN E] |  | > 10 | > 10 | > 10 | > 10 | > 10
7 | CC(C)=C1C(=O)C[C@@H](C)[C@@]2(O)CC[C@H](C)C(=O)[C@@H]12 [CALAMUSIN G] | Active | > 10 | > 10 | > 10 | > 10 | > 10
8 | Cc1ccc(C(C)C)c2c1[C@H](O)C[C@@](C)(O)[C@H]2O [CALAMUSIN H] |  | > 10 | > 10 | > 10 | > 10 | > 10
9 | C[C@]1(O)CC[C@H](O)[C@@]2(C)CCC(=O)C=C12 [CALAMUSIN I] | Active | > 10 | > 10 | > 10 | > 10 | > 10

Source: ChEMBL document CHEMBL2062424, “Bioactive sesquiterpenoids from the rhizomes of Acorus calamus” (J Nat Prod, 2012)
